High-throughput results from PubChem BioAssay.
Hits are enriched below; roughly 2.6% of the tested compounds scored in any of these assays.
SENP8 block-1: human SENP8 protease inhibitors, primary screen, biochemical, fluorescence, Nedd8 protein substrate, uHTS. recombinant SENP8. inhibition, % at 20 µM. 360,000 tested, 0.64% active; in the data active means inhibition mostly above about 40%, no sharp cut-off; inactive means mostly below about 27%
Target sequence (Q96LD8 whole entry, looked up): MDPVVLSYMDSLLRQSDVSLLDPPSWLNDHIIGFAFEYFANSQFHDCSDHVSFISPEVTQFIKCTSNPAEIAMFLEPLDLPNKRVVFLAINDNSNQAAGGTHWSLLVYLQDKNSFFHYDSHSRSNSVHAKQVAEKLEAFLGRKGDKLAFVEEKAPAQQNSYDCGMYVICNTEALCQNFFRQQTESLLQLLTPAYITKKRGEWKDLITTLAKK
SENP8 block-2: SENP8 protease inhibitors, primary screen, biochemical, luminescence; purified SENP8, Z-RLRGG-aminoluciferin cleavage; inhibition, % at 10 µM; 330,000 tested, 1.2% active; AID 2540, 2010; in the data active means inhibition above about 50%
SENP7 block: SENP7 protease inhibitors, primary screen, biochemical, luminescence, uHTS. Sentrin-specific protease 7 (Homo sapiens), Q9BQF6. recombinant SENP7, Z-RLRGG-aminoluciferin luminescence, 40 min. inhibition, % at 5 µM. 330,000 tested, 1.5% active;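 active means inhibition above about 50% at the single test dose, limit read from the data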;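 further: plate controls were DMSO with enzyme for no effect and no enzyme buffer wells for full effect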
SENP6 inh: SENP6 protease inhibitors, primary screen, biochemical, luminescence, uHTS | Sentrin-specific protease 6 (Homo sapiens), Q9GZR1 | Recombinant SENP6 catalytic domain, aminoluciferin luminescence | inhibition, % at 10 µM | 330,000 tested, 1.8% active | AID 2599, 2010;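 active means inhibition above about 50% at the single tested dose, limit read from the data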;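 further: plate controls were DMSO wells with enzyme for no effect and DMSO wells lacking enzyme for full effect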
SENP1 FRET inh: human SENP1 catalytic domain inhibitors, primary screen, biochemical, FRET, uHTS; recombinant SENP1 catalytic domain, CyPet-SUMO1-YPet FRET cleavage; 360,000 tested, 0.21% active; Sentrin-specific protease 1 (Homo sapiens), Q9P0U3; inhibition, % at 10 µM;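 active means inhibition at least 30% at 10 µM, raw YFP signal under a set limit, fluorescence ratio 0.5 to 1.5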;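 further: 0% = enzyme with DMSO and 100% = no enzyme wells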
Target sequence (Q9P0U3 419-644 limits assumed): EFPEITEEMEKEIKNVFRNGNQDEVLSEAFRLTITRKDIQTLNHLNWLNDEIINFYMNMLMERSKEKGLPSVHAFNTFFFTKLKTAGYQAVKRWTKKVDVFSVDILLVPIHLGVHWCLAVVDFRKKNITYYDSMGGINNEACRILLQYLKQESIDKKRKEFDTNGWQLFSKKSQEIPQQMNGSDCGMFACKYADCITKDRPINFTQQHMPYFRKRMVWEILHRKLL
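system = hSENP1 catalytic domain, recombinant | reagent = SFCypet-SUMO1-SFYpet substrate at 25 nM | doses = one dose per compound, 10 µM, 0.5% DMSO | incubation = enzyme reaction for 50 min at room temperature, dark | measured by = FRET, CFP and YFP emission | controls = no-enzyme low, enzyme-DMSO high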
Platelet DG rel: inhibitors of platelet dense granule secretion, primary screen, cell-based, MLPCN, human platelets; 300,000 tested, 0.22% active; inhibition, %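 (compounds screened at 7.5 µM in platelet-rich plasma)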; human platelet-rich plasma, SFLLRN dense granule ATP release, luminescence; AID 1663, 2009;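 active means mean replicate score, as percent of positive control, at or above 50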
* = called active by the depositor.

Cc1nc2oc3ccc(F)cc3c(=O)c2cc1C(=O)O was read as SENP8 block-1 -28.8, SENP8 block-2 6.1, SENP7 block 19.9, SENP6 inh 16.7, SENP1 FRET inh 2.2 and Platelet DG rel 3.5.
`Cc1cccc(NC(=S)N=Nc2c(O)[nH]c3ccccc23)c1` gave SENP8 block-1 42.2*, SENP8 block-2 3.1, SENP7 block 5.8, SENP6 inh -3.0, SENP1 FRET inh 6.6 and Platelet DG rel -1.8.
Screening COC(=O)c1sccc1NC(=O)Nc1ccccc1F returned SENP8 block-1 7.4, SENP8 block-2 88.4*, SENP7 block 97.5*, SENP6 inh 69.6*, SENP1 FRET inh -0.5 and Platelet DG rel 30.1.
CCCCOc1ncnc2c1[nH]c1ccc(C)cc12 was read as SENP8 block-1 -364.5, SENP8 block-2 -5.2, SENP7 block 51.0*, SENP6 inh 15.8, SENP1 FRET inh -1.2 and Platelet DG rel -3.2.
For CC(C)c1ccc(OCc2ccc(C(=O)O)o2)cc1 the results were SENP8 block-1 -20.6, SENP8 block-2 86.7*, SENP7 block 76.9*, SENP6 inh 95.4*, SENP1 FRET inh 2.1 and Platelet DG rel 1.8.
`COc1cc(/C=C2\SC(=O)N(Cc3ccc(Cl)cc3)C2=O)cc([N+](=O)[O-])c1O` gave SENP8 block-1 30.9 and SENP1 FRET inh 4.7.
Screening CN(C)CCNC(=O)c1cccc(-c2cnc3c(NC=O)cc(/C=C/c4ccccc4)cn23)c1 returned SENP8 block-1 -499.0 and SENP1 FRET inh -31.6.
For O=C(O)c1cccc2c1C(=O)c1cc([N+](=O)[O-])cc([N+](=O)[O-])c1-2 the results were SENP8 block-1 43.5* and SENP1 FRET inh -2.5.
FC(F)(F)c1cccc(-c2nc(-c3ccncc3)no2)c1 was read as SENP8 block-1 18.5, SENP1 FRET inh 0.0 and Platelet DG rel 8.2.
Cc1ccc(/C=N/Nc2cn[nH]c(=O)n2)o1 was read as SENP8 block-1 19.2, SENP8 block-2 1.2, SENP7 block 0.6, SENP6 inh -14.6, SENP1 FRET inh -0.4 and Platelet DG rel 1.1.
Screening O=c1nc(Nc2cccc(Cl)c2)oc2cc(Cl)oc(=O)c12 returned SENP8 block-1 -16.6, SENP8 block-2 95.4*, SENP7 block -6.1, SENP6 inh 95.5*, SENP1 FRET inh -139.6 and Platelet DG rel 5.2.
CC(=O)Nc1ccc(NC(=O)c2cc(=O)c3cc(C)c(C)cc3o2)cc1 was read as SENP8 block-1 -2.2, SENP8 block-2 5.8, SENP7 block -2.4, SENP6 inh 1.4, SENP1 FRET inh 2.2 and Platelet DG rel -0.8.
Screening Cc1nn(C)cc1CNC(=O)C1CCC(=O)N(CC2CCCCC2)C1 (stereo unspecified) returned SENP8 block-1 1.8, SENP8 block-2 -5.8, SENP7 block -4.4, SENP6 inh 2.4, SENP1 FRET inh 1.4 and Platelet DG rel 55.8*.
`Cc1cc2nn(-c3cccc4ccccc34)nc2cc1N` gave SENP8 block-1 -353.4, SENP8 block-2 -3.6, SENP7 block 11.8, SENP6 inh 13.5, SENP1 FRET inh -16.9 and Platelet DG rel -4.5.
For CCc1ccc2[nH]c(O)c(N=NC3=NC(=O)CS3)c2c1 the results were SENP8 block-1 27.1*, SENP8 block-2 -1.7, SENP7 block -2.3, SENP6 inh -16.1, SENP1 FRET inh 2.3 and Platelet DG rel 3.2.
`N#Cc1ccccc1S(=O)(=O)N1CCN(CC(=O)Nc2ccccc2C(=O)NC2CC2)CC1` gave SENP8 block-1 -20.2, SENP8 block-2 -3.6, SENP7 block 4.9, SENP6 inh 11.4 and SENP1 FRET inh -2.7.
For Cc1ccc(C(=O)O/N=C(\N)c2cccc([N+](=O)[O-])c2)cc1 the results were SENP8 block-1 14.5, SENP8 block-2 12.4, SENP7 block 49.3, SENP6 inh 43.6, SENP1 FRET inh 5.4 and Platelet DG rel 8.5.
CN1C=CC=C/C1=C1\SC(=S)N(c2ccccc2)C1=O was read as SENP8 block-1 44.4*, SENP8 block-2 5.9, SENP7 block 12.0, SENP6 inh 13.8, SENP1 FRET inh -0.7 and Platelet DG rel 4.5.
Screening ClN=C1C=CC=CC1=NCl returned SENP8 block-1 37.9* and SENP1 FRET inh -7.3.
Screening O=C(O)CSc1nc2ccccc2o1 returned SENP8 block-1 -1.0, SENP8 block-2 -3.5, SENP7 block 1.5, SENP6 inh -10.2, SENP1 FRET inh 2.2 and Platelet DG rel 7.1.
`O=C1c2cccc(Sc3ccccc3)c2C(=O)c2c(Sc3ccccc3)cccc21` gave SENP8 block-1 52.2*, SENP8 block-2 12.2, SENP7 block -1.0, SENP6 inh 9.7, SENP1 FRET inh 2.2 and Platelet DG rel -13.5.
`Cc1ccc(C)c(S(=O)(=O)N2CCCCC2CCNC(=O)C(=O)NCc2ccco2)c1` (stereo unspecified) gave SENP8 block-1 1.4, SENP8 block-2 2.6, SENP7 block 2.0, SENP6 inh -5.6, SENP1 FRET inh 0.6 and Platelet DG rel 10.6.
`O=C1CCN(N=Nc2cccc(Cl)c2)N1` gave SENP8 block-2 -4.6, SENP7 block -8.4, SENP6 inh -22.7 and Platelet DG rel 52.8*.
Screening Oc1ccc(N=Nc2ccc3c(c2)OCCO3)c2cccnc12 returned SENP8 block-1 40.0*, SENP8 block-2 -11.0, SENP7 block -10.3, SENP6 inh -9.0, SENP1 FRET inh 4.8 and Platelet DG rel 7.2.
For COc1ccc(S(=O)(=O)N2CCOCC2)cc1NC(=O)COC(=O)C1CC1C (stereo unspecified) the results were SENP8 block-1 0.6, SENP8 block-2 2.7, SENP7 block 9.6, SENP6 inh -5.8 and SENP1 FRET inh 1.0.
`O=C(O)c1cc(S(=O)(=O)NCCCN2CCCC2=O)ccc1Cl` gave SENP8 block-1 3.8, SENP8 block-2 -3.7, SENP7 block 2.6, SENP6 inh 11.2 and SENP1 FRET inh 2.0.
Screening CCCCCCn1c(O)c(/C=C2\C=NN=C2c2ccccc2)sc1=S returned SENP8 block-1 42.2*, SENP8 block-2 -4.9, SENP7 block -1.9, SENP6 inh -4.7, SENP1 FRET inh -7.5 and Platelet DG rel 23.2.
O=C(CCNC(=O)C1CCN(S(=O)(=O)c2ccccc2)CC1)NCc1ccc(Cl)c(Cl)c1 was read as SENP8 block-1 2.8, SENP8 block-2 -1.4, SENP7 block -3.4, SENP6 inh 2.8, SENP1 FRET inh -0.9 and Platelet DG rel 58.2*.
